# Screening results deposited in PubChem by several laboratories.
# MT1-MMP act inh: blocks activation of human MT1-MMP. HT1080 RFP-PRO-GFP cells, GFP/RFP ratio fluorescence, overnight; percent of plate control window, DMSO zero. GFP/RFP ratio change, % at 20 µM. 360,000 tested, 0.061% active. AID 651647;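 active = GFP/RFP ratio change of at least 30% with cell ATP level not reduced by more than half and red fluorescence within 50% of control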
#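 Test system: HT1080 RFP-PRO-GFP cells; Benchmarks: DMSO and RFP-L50D-GFP cell wells; Timing: cells overnight before dosing, compound overnight, 37 °C, 5% CO2; Compound: one 20 µM compound dose with 1% DMSO; Read-out: GFP/RFP fluorescence ratio.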
# hiPSC survival: hiPSC single-cell survival enhancement; 360,000 tested, 0.044% active; survival enhancement, % at 20 µM; ATPlite luminescence; 100% = ROCK inhibitor wells, 0% = DMSO; in the data active = survival enhancement above about 18%;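 note: cells exposed to compounds for 16 hours before the ATP read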
# Cneo AK release: Cryptococcus neoformans lysis via adenylate kinase release; C. neoformans lysis, adenylate kinase release luminescence, 4 h; normalised: neutral wells 0, clomiphene wells 100; lysis activity, % at 15 µM; 360,000 tested, 0.2% active; AID 651654;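 active = mean lysis activity across replicates of at least 80%, whatever share of replicates individually reach that level; inactive = mean lysis activity below 80%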
#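 Material – Cryptococcus neoformans yeast cells · Quantity – 5 × 10^6 yeast cells/mL · Buffer or medium – YPD medium · Compound – single dose · Timing – 4 h static compound exposure, 37 °C, read 1 h post-reagent · Signal – adenylate kinase release luminescence · Read-out basis – lysis from increased AK signal · Benchmarks – Clomiphene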
# SKN-1 block: blocks SKN-1 activity in C. elegans; C. elegans VP596 Pgst-4::GFP/RFP ratio, acrylamide-induced, 24 h; inhibition, % at 21.8 µM; 360,000 tested, 0.49% active;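 active = interference check ratio from 0.5 to 1.5 plus GFP to RFP signal ratio inhibition reaching or exceeding a fixed threshold, cut at about 30% in these data, passing the limit was not always enough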
# DAGLB inhibitor: diacylglycerol lipase beta (human) inhibition; Q8NCG7; HEK293T DAGLB membrane lysate, EnzChek fluorogenic substrate; inhibition, % at 5.17 µM; 340,000 tested, 0.059% active; AID 504411; in the data active = inhibition above about 34%
# Target sequence (Q8NCG7 whole entry, looked up): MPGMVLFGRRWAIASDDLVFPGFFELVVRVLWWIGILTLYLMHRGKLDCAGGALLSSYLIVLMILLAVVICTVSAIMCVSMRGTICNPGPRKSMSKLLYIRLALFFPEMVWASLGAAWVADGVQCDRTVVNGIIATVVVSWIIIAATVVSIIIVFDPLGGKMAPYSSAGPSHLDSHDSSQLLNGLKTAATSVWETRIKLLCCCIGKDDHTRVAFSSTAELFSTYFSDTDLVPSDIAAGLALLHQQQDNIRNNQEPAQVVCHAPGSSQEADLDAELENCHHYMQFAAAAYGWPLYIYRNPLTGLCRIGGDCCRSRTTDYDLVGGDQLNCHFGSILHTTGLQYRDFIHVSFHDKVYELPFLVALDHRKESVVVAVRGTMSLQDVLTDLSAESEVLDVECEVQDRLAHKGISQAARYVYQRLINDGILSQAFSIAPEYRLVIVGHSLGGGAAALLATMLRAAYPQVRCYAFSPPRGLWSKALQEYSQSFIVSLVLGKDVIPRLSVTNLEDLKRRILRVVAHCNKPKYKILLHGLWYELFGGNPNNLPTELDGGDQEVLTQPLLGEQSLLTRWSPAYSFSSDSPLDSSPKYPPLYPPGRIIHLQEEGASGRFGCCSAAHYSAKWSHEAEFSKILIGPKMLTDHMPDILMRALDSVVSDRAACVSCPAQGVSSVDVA
# rRNA inh HTS: inhibitors of bacterial rRNA selective over humanized ribosomes | E. coli WT GFP vs humanized-ribosome RFP mutants, fluorescence, 24 h; active compounds read low; DMSO median 0, no signal -100 | 350,000 tested, 1.6% active | GFP signal change (wild-type ribosome), % (no concentration beside the values) | AID 720706;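 active = significant combined selectivity score with lowered wild-type GFP, culture density cut under 30%, mutant RFP and density less affected; inactive = any of these conditions unmet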
# Hits are given with their value; . = inactive; / = not tested or not shown. Only some compounds are listed: those with a hit (about 1.8% of all), similar ones and a draw of the others.
SMILES,MT1-MMP act inh,hiPSC survival,Cneo AK release,SKN-1 block,DAGLB inhibitor,rRNA inh HTS
N#CC1=C(N)Oc2c(ccc3cccnc23)C1c1cccnc1 (stereo not drawn),.,.,.,.,.,/
O=[N+]([O-])c1cc(S(=O)(=O)N2CCCC2)ccc1N/N=C/c1ccncc1,.,.,/,.,.,/
Cc1cc(C(=O)Nc2cccc3c2O[C@@H](CN(C)C(=O)Nc2ccc4c(c2)OCO4)[C@@H](C)CN([C@H](C)CO)C3=O)n(C)n1,/,/,.,/,/,.
O=C(N[C@H](C(=O)N1CCC[C@H]1C(=O)NC1CCCC1)C1CCCCC1)c1ccc(Cl)cc1Cl,/,/,/,/,/,-28.0
O=C(N/N=C\c1cccc([N+](=O)[O-])c1O)C1COc2ccccc2O1 (stereo not drawn),.,.,.,.,.,/
COc1ccc(-c2cn(CC[C@@H]3CC[C@H](NC(=O)Nc4ccc(F)cc4)[C@@H](CO)O3)nn2)cc1,/,/,/,/,/,.
CN(C)c1ccc(C(=O)/C=C/c2ccccc2)cc1,.,.,.,43,.,.
C[C@@H]1CN([C@@H](C)CO)C(=O)CCCn2cc(nn2)CO[C@@H]1CN(C)Cc1ccc2c(c1)OCO2,/,/,114.0,/,/,.
COc1ccccc1/C=C(/C(=O)OCC(=O)Nc1ccccc1C)c1ccccc1,.,.,.,.,.,-22
Cc1noc(C)c1S(=O)(=O)Nc1ccc2c(c1)C(=O)N([C@H](C)CO)C[C@@H](C)[C@@H](CN(C)S(=O)(=O)c1ccccc1)O2,/,/,.,/,/,.
O=C1c2ccccc2C(c2nnnn2-c2ccc3c(c2)OCCO3)N1CCc1ccccc1F (stereo not drawn),.,.,/,.,/,-34.2
O=C(C[C@H]1CC[C@@H]2[C@H](COC[C@H](O)CN2CC2CCOCC2)O1)NCc1ccc(Cl)cc1,/,/,86,/,/,.
Cc1cccc(C)c1NC(=S)N(Cc1cccs1)C1CCCC1,.,.,/,.,.,.
Cn1nc(C(F)(F)F)c2cc(C(=O)Nc3ccc(C(F)(F)F)cc3)sc21,.,.,/,.,.,-39
CC(C)Sc1nc2ncnc(N)c2[nH]1,.,.,113.9,.,.,.
O=C(CSc1nnnn1C1CCCCC1)NCc1cccs1,.,.,/,.,.,.
CO[C@H]1CN(C)C(=O)c2ccc(NC(C)=O)cc2OC[C@H](C)N(Cc2cncnc2)C[C@H]1C,/,/,/,/,/,.
Cc1ccc(C2(c3noc(CN(C)Cc4ccccn4)n3)CCCC2)cc1,.,.,.,.,.,.
O=C(Nc1ccc(-c2nc3cccnc3s2)cc1)c1ccco1,.,.,.,46.1,.,.
Cc1nn(-c2ccccc2)c(Cl)c1/C=C/C(=O)c1ccccc1,.,.,.,31.5,.,/
O=[N+]([O-])c1ccc(NN=Cc2cccc([N+](=O)[O-])c2)cc1,.,.,.,38,.,.
Cc1c(C)n(CC(O)CNc2ccccc2)c2ccccc12 (stereo not drawn),.,.,/,.,.,.
O=C(C[C@H]1CC[C@@H](NC(=O)Nc2ccccc2F)[C@@H](CO)O1)NCc1ccc(F)cc1,/,/,/,/,/,.
O=C(C[C@H]1C[C@H]2c3cc(NC(=O)C4CCC4)ccc3O[C@H]2[C@H](CO)O1)NCCN1CCCCC1,/,/,.,/,/,.
O=[N+]([O-])c1ccc(/C=C/C2=NN(c3ccccc3)C(c3ccco3)C2)o1 (stereo not drawn),.,.,/,33.3,.,.
SMILES,MT1-MMP act inh,hiPSC survival,Cneo AK release,SKN-1 block,DAGLB inhibitor,rRNA inh HTS
CCOc1ccc(OCCn2c(=S)[nH]c3c(N)ncnc32)cc1,.,.,.,.,.,-31
c1ccc(OCCSc2nc3ccccc3o2)cc1,.,.,.,39,.,/
c1ccc(-c2csc3ncnc(NCc4ccccn4)c23)cc1,.,.,/,.,.,/
Cc1ccc(C)c(OCC(=O)Nc2ccccc2N2CCCC2)c1,.,.,.,.,.,.
O=C(Nc1ccc(Br)cc1)N1CCc2ccccc2C1,.,.,.,.,.,-39
O=C(NC1=NCCS1)c1sc2cc(Cl)cc(Cl)c2c1Cl,.,.,.,.,.,/
O=[N+]([O-])c1ccc(N/N=C/c2cccc(O)c2)cc1,.,.,.,.,.,.
O=C(C1CCC1)N1CCCCN2[C@H](CO)[C@@H](c3ccc(C#CC4CCCC4)cc3)[C@H]2C1,/,/,.,/,/,/
CN(C)CC(O)c1ccc(C=Cc2ccc(Cl)cc2)cc1 (stereo not drawn),.,.,.,52.5,.,.
O=C(O)c1ccc(Oc2ccc([N+](=O)[O-])cc2)c([N+](=O)[O-])c1,.,.,.,.,.,-9.6
CC1(c2nnc(-c3ccccc3)o2)CC(c2c(Cl)cccc2Cl)=NO1 (stereo not drawn),.,.,.,.,.,-29
C[C@H](CO)N1C[C@H](C)[C@H](CN(C)C(=O)Cc2ccccn2)Oc2ncc(C#CC3CC3)cc2C1=O,/,/,.,/,/,.
Cc1cc(OCCCCN2C(=O)NC(C)(C)C2=O)cc(C)c1Cl,.,.,.,39,.,/
COc1cccc(C(=O)CSc2nnc(COc3cccc4cccnc34)o2)c1,.,.,.,.,.,-35
CCc1cccc(C)c1NC(=S)NCC1CCN(c2ccc(OC)cc2)C1 (stereo not drawn),.,.,.,.,.,.
C[C@@H]1CCCCO[C@H](CN(C)S(C)(=O)=O)[C@@H](C)CN([C@@H](C)CO)C(=O)c2cc(NS(=O)(=O)c3ccccc3)ccc2O1,/,/,.,/,/,.
O=C(CCCSc1nc2ccccc2[nH]1)NC(c1ccccc1)c1ccccc1,.,.,/,.,.,-40
CNC(=S)N(CCc1c(C)[nH]c2ccc(OC)cc12)Cc1ccco1,.,.,.,.,.,-23
O=C(c1ccccc1)c1cc([N+](=O)[O-])ccc1N1CCOCC1,.,.,.,.,.,/
O=C(C[C@@H]1CC[C@@H]2[C@H](COC[C@H](O)CN2Cc2cccc(C(F)(F)F)c2)O1)NCc1ccc(Cl)cc1,.,/,83,.,/,.
C=CCN1C(=O)CS/C1=C(\C#N)S(=O)(=O)c1ccc(C)cc1,.,.,.,33.8,.,/
O=C(/C=C1\NC2(CCCC2)Cc2ccccc21)C(=O)N/N=C/c1ccc(O)c(O)c1,.,.,/,.,.,-21
O=C(COc1cccc(Oc2ccccc2)c1)Nc1ccc(SC(F)F)cc1,.,.,.,.,.,/
Cc1ccc(S(=O)(=O)NCCCNc2ccc([N+](=O)[O-])cc2)cc1,.,.,/,.,.,.
